According to ChEMBL document CHEMBL1649560, “Beta-lactamase-mediated beta-lactam resistance in Campylobacter species: prevalence of Cj0299 (bla OXA-61) and evidence for a novel beta-Lactamase in C. jejuni” (2009):
Values after ≈ are worked out from the molar mass of the structure shown.

Key:
Assay type in all cases: functional
[1] = test system: Campylobacter jejuni; test: Antibacterial activity against bla gene-positive and nitrocefin reaction-positive beta-lactamase harboring Campylobacter jejuni isolate P1093 by NCCLS agar doubling dilution method
How it was run: (§1)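 MICs of β-lactams by agar doubling dilution following the NCCLS (CLSI) Campylobacter Working Group procedure, with C. jejuni NCTC 11168 and C. coli NCTC 11366 as controls. Isolates were from UK poultry flocks. β-Lactamase status was set by Cj0299 PCR (281-bp amplimer) and by a nitrocefin colour change of sonicated lysate within 5 min, or within 30 min on repeat.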

[2] = test system: Campylobacter jejuni; test: Antibacterial activity against Campylobacter jejuni isolate P338 harboring blaOXA-61::cat gene by NCCLS agar doubling dilution method
How it was run: (§2)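 Agar doubling dilution MICs (NCCLS/CLSI Campylobacter Working Group method) against Cj0299-inactivated mutants. Mutants were made by transforming the C. jejuni isolate with pCI and selecting on Mueller-Hinton agar with 10 μg/ml chloramphenicol for 3–5 days. Chromosomal insertion was confirmed by PCR with Cj0299 and cat primers.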

[3] = test system: Campylobacter jejuni; test: Antibacterial activity against bla gene-negative and nitrocefin reaction-positive beta-lactamase harboring Campylobacter jejuni isolate P843 by NCCLS agar doubling dilution method; how it was run: as §1
[4] = test system: Campylobacter jejuni; test: Antibacterial activity against bla gene-positive and nitrocefin reaction-negative beta-lactamase harboring Campylobacter jejuni isolate P1698 by NCCLS agar doubling dilution method; how it was run: as §1
[5] = test system: Campylobacter jejuni; test: Antibacterial activity against bla gene-positive and nitrocefin reaction-positive beta-lactamase harboring Campylobacter jejuni isolate P316 by NCCLS agar doubling dilution method
How it was run: (§3)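 MICs by agar doubling dilution per the NCCLS (now CLSI) Campylobacter Working Group method. Isolates came from UK chicken flocks (feces, ceca or farm environment), 2000–2006. C. jejuni NCTC 11168 and C. coli NCTC 11366 served as control strains. The ampicillin resistance cutoff was 8 μg/ml; BSAC/CLSI Enterobacteriaceae guidelines were used for other agents.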

[6] = test system: Campylobacter jejuni; test: Antibacterial activity against bla gene-positive and nitrocefin reaction-positive beta-lactamase harboring Campylobacter jejuni isolate P1730 by NCCLS agar doubling dilution method; how it was run: as §3
[7] = test system: Campylobacter coli; test: Antibacterial activity against Campylobacter coli by NCCLS agar doubling dilution method
How it was run: (§4)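 MICs by agar doubling dilution following the NCCLS (CLSI) Campylobacter Working Group procedure, applied to ampicillin- and amoxicillin-resistant isolates from UK chicken flocks (2000–2006). C. jejuni NCTC 11168 and C. coli NCTC 11366 served as control strains. Resistance was called at an ampicillin cutoff of 8 μg/ml. Other agents were judged against Enterobacteriaceae guidelines (BSAC, CLSI).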

[8] = test system: Campylobacter jejuni; test: Antibacterial activity against bla gene-negative and nitrocefin reaction-negative beta-lactamase harboring Campylobacter jejuni isolate P1962 by NCCLS agar doubling dilution method; how it was run: as §1
[9] = test system: Campylobacter jejuni; test: Antibacterial activity against bla gene-negative and nitrocefin reaction-positive beta-lactamase harboring Campylobacter jejuni isolate P854 by NCCLS agar doubling dilution method; how it was run: as §1
[10] = test system: Campylobacter jejuni; test: Antibacterial activity against bla gene-positive and nitrocefin reaction-positive beta-lactamase harboring Campylobacter jejuni isolate P1650 by NCCLS agar doubling dilution method; how it was run: as §1
[11] = test system: Campylobacter jejuni; test: Antibacterial activity against Campylobacter jejuni isolate P1093 harboring blaOXA-61::cat gene by NCCLS agar doubling dilution method; how it was run: as §2
[12] = test system: Campylobacter jejuni; test: Antibacterial activity against Campylobacter jejuni by NCCLS agar doubling dilution method; how it was run: as §4
[13] = test system: Campylobacter jejuni; test: Antibacterial activity against bla gene-negative and nitrocefin reaction-negative beta-lactamase harboring Campylobacter jejuni isolate P835 by NCCLS agar doubling dilution method; how it was run: as §1
[14] = test system: Campylobacter jejuni; test: Antibacterial activity against bla gene-positive and nitrocefin reaction-negative beta-lactamase harboring Campylobacter jejuni isolate P1699 by NCCLS agar doubling dilution method; how it was run: as §1
[15] = test system: Campylobacter coli; test: Antibacterial activity against bla gene-positive and nitrocefin reaction-positive beta-lactamase harboring Campylobacter coli isolate P321 by NCCLS agar doubling dilution method; how it was run: as §1
[16] = test system: Campylobacter jejuni; test: Antibacterial activity against bla gene-positive and nitrocefin reaction-negative beta-lactamase harboring Campylobacter jejuni NCTC 11168 by NCCLS agar doubling dilution method; how it was run: as §1
[17] = test system: Campylobacter coli; test: Antibacterial activity against bla-positive and beta-lactamase-weakly positive Campylobacter coli isolate P1627 by NCCLS agar doubling dilution method; how it was run: as §3
[18] = test system: Campylobacter jejuni; test: Antibacterial activity against Campylobacter jejuni isolate P270 harboring blaOXA-61::cat gene by NCCLS agar doubling dilution method
[19] = test system: Campylobacter jejuni; test: Antibacterial activity against bla gene-positive and nitrocefin reaction-positive beta-lactamase harboring Campylobacter jejuni isolate P286 by NCCLS agar doubling dilution method; how it was run: as §3
[20] = test system: Campylobacter jejuni; test: Antibacterial activity against bla gene-positive and nitrocefin reaction-positive beta-lactamase harboring Campylobacter jejuni isolate P338 by NCCLS agar doubling dilution method; how it was run: as §3
[21] = test system: Campylobacter coli; test: Antibacterial activity against bla gene-positive and nitrocefin reaction-positive beta-lactamase harboring Campylobacter coli isolate P1826 by NCCLS agar doubling dilution method; how it was run: as §1
[22] = test system: Campylobacter jejuni; test: Antibacterial activity against bla gene-positive and nitrocefin reaction-positive beta-lactamase harboring Campylobacter jejuni isolate P305 by NCCLS agar doubling dilution method; how it was run: as §3
[23] = test system: Campylobacter jejuni; test: Antibacterial activity against bla gene-negative and nitrocefin reaction-negative beta-lactamase harboring Campylobacter jejuni isolate P850 by NCCLS agar doubling dilution method; how it was run: as §1
[24] = test system: Campylobacter jejuni; test: Antibacterial activity against bla gene-positive and nitrocefin reaction-positive beta-lactamase harboring Campylobacter jejuni isolate P285 by NCCLS agar doubling dilution method; how it was run: as §3
[25] = test system: Campylobacter jejuni; test: Antibacterial activity against bla gene-positive and nitrocefin reaction-positive beta-lactamase harboring Campylobacter jejuni isolate P790 by NCCLS agar doubling dilution method; how it was run: as §3
[26] = test system: Campylobacter jejuni; test: Antibacterial activity against bla gene-positive and nitrocefin reaction-positive beta-lactamase harboring Campylobacter jejuni isolate P1618 by NCCLS agar doubling dilution method; how it was run: as §1

Question: Which results are given for `CO[C@@]1(NC(=O)Cc2cccs2)C(=O)N2C(C(=O)O)=C(COC(N)=O)CS[C@@H]21` [CEFOXITIN]?
Answer: MIC [1]: 128 µg/mL (≈ 299 µM); MIC [2]: 512 µg/mL (≈ 1200 µM); MIC [3]: 256 µg/mL (≈ 599 µM); MIC [4]: 128 µg/mL (≈ 299 µM); MIC [5]: 128 µg/mL (≈ 299 µM); MIC [6]: 256 µg/mL (≈ 599 µM); MIC50 [7]: 128 µg/mL (≈ 299 µM); MIC90 [7]: > 256 µg/mL; MIC [8]: 256 µg/mL (≈ 599 µM); MIC [9]: 128 µg/mL (≈ 299 µM); MIC [10]: 128 µg/mL (≈ 299 µM); MIC [11]: 128 µg/mL (≈ 299 µM); MIC50 [12]: 128 µg/mL (≈ 299 µM); MIC90 [12]: 256 µg/mL (≈ 599 µM); MIC [13]: 256 µg/mL (≈ 599 µM); MIC [14]: 128 µg/mL (≈ 299 µM); MIC [15]: 64 µg/mL (≈ 150 µM); MIC [16]: 32 µg/mL (≈ 74.9 µM); MIC [17]: 64 µg/mL (≈ 150 µM); MIC [18]: 32 µg/mL (≈ 74.9 µM); MIC [19]: 256 µg/mL (≈ 599 µM); MIC [20]: 512 µg/mL (≈ 1200 µM); MIC [21]: 128 µg/mL (≈ 299 µM); MIC [22]: 128 µg/mL (≈ 299 µM); MIC [23]: 256 µg/mL (≈ 599 µM); MIC [24]: 256 µg/mL (≈ 599 µM); MIC [25]: 64 µg/mL (≈ 150 µM); MIC [26]: 256 µg/mL (≈ 599 µM)
